In ChEMBL document CHEMBL1821590, “Novel dihydropyrimidines and its pyrazole derivatives: synthesis and pharmacological screening” (Eur J Med Chem, 2011):
In brackets after ≈: the same amount, converted by molar mass.

Assays:
Assay type in all cases: functional
Escherichia coli [1] = assay: Antimicrobial activity against Escherichia coli at 100 ug/ml by agar plate diffusion technique; settings: read-out: IZ
Method in brief: (§1)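 Agar plate diffusion against E. coli, P. aeruginosa, S. aureus and B. subtilis, with compounds at 25, 50 and 100 µg/mL. Streptomycin as standard.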

Staphylococcus aureus [2] = assay: Antimicrobial activity against Staphylococcus aureus at 50 ug/ml by agar plate diffusion technique; settings: read-out: IZ; method in brief: as §1
[3] = Antioxidant activity assessed as inhibition of lipid peroxidation using egg lecithin liposomes incubated for 1 hr
Method in brief: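 Egg lecithin (3 mg/mL, phosphate buffer pH 7.4) sonicated 10 min to form liposomes. Sample or ascorbic acid (12.5–100 µg/mL) added. Peroxidation induced with FeCl3 and L-ascorbic acid, 1 h at 37 °C. Stopped with HCl/TCA/TBA/BHA, boiled 15 min, centrifuged, supernatant read at 532 nm. Triplicate. % inhibition vs control. IC50 derived.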

[4] = Antioxidant activity assessed as nitric oxide radical scavenging activity after 150 mins
Method in brief: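 10 mM sodium nitroprusside (4 mL), PBS pH 7.4 (1 mL) and sample or ascorbic acid in DMSO (1 mL, 12.5–100 µg/mL), incubated 150 min at 25 °C. Nitrite detected with sulphanilic acid (5 min) then naphthylethylenediamine (30 min, diffused light). Read at […]. Triplicate. % inhibition = [1 − (Vt/Vc)] × 100. IC50 derived from it.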

Metaphire posthuma [5] = assay: Anthelmintic activity against Pheretima posthuma assessed as time taken for parasite death at 0.5% w/v
Method in brief: (§2)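 Earthworms (Pheretima posthuma, spelled Perituma posthuma in text) exposed to test compounds at 0.1, 0.2 and 0.5% w/v. Albendazole served as standard, with an untreated control. Paralysis was recorded as the time until worms became motionless, then time to death was recorded, in minutes. Each value is the mean of three determinations with S.D.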

[6] = Antioxidant activity assessed as potassium ferricyanide ion reducing power after 20 mins
Method in brief: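 Oyaizu method. Samples or ascorbic acid in DMF (12.5–100 µg/mL) mixed with 0.2 M phosphate buffer pH 6.6 and 1% potassium ferricyanide, 20 min at 50 °C. 10% TCA added, centrifuged. Supernatant mixed with water and 0.1% FeCl3, read at 700 nm. % = [(Vt/Vc) − 1] × 100. IC50 derived.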

Metaphire posthuma [7] = assay: Anthelmintic activity against Pheretima posthuma assessed as time taken for complete parasite paralysis at 0.5% w/v
Method in brief: (§3)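 Earthworms (Pheretima posthuma) exposed to test solutions at 0.1, 0.2 and 0.5% w/v; time in minutes to complete paralysis (worms motionless) recorded. Albendazole as standard. Mean of three determinations ± S.D.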

Aspergillus niger [8] = assay: Antimicrobial activity against Aspergillus niger at 25 ug/ml by paper disc method; settings: read-out: IZ
Method in brief: (§4)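 Paper disc method against A. niger and C. albicans, with compounds at 25, 50 and 100 µg/mL. Amphotericin-B as standard.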

Escherichia coli [9] = assay: Antimicrobial activity against Escherichia coli at 25 ug/ml by agar plate diffusion technique; settings: read-out: IZ; method in brief: as §1
Bacillus subtilis [10] = assay: Antimicrobial activity against Bacillus subtilis at 25 ug/ml by agar plate diffusion technique; settings: read-out: IZ; method in brief: as §1
Bacillus subtilis [11] = assay: Antimicrobial activity against Bacillus subtilis at 50 ug/ml by agar plate diffusion technique; settings: read-out: IZ; method in brief: as §1
[12] = Antiinflammatory activity assessed as inhibition of albumin denaturation at 100 ug/ml by UV-visible spectrophotometry
Method in brief: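 Compounds dissolved in minimal DMF, diluted in PBS pH 7.4 (final DMF <2.5%). 1 mL test solution (100 µg/mL) plus 1 mL 1% albumin in PBS, 15 min at 27 ± 1 °C, then heated 10 min at 60 ± 1 °C. After cooling, turbidity read at 660 nm. % inhibition = [(Vt/Vc) − 1] × 100 against a no-drug control. Triplicate, averaged. Diclofenac standard.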

Staphylococcus aureus [13] = assay: Antimicrobial activity against Staphylococcus aureus at 100 ug/ml by agar plate diffusion technique; settings: read-out: IZ; method in brief: as §1
Metaphire posthuma [14] = assay: Anthelmintic activity against Pheretima posthuma assessed as time taken for complete parasite paralysis at 0.1% w/v; method in brief: as §3
Bacillus subtilis [15] = assay: Antimicrobial activity against Bacillus subtilis at 100 ug/ml by agar plate diffusion technique; settings: read-out: IZ; method in brief: as §1
Aspergillus niger [16] = assay: Antimicrobial activity against Aspergillus niger at 100 ug/ml by paper disc method; settings: read-out: IZ; method in brief: as §4
Candida albicans [17] = assay: Antimicrobial activity against Candida albicans at 25 ug/ml by paper disc method; settings: read-out: IZ; method in brief: as §4
Pseudomonas aeruginosa [18] = assay: Antimicrobial activity against Pseudomonas aeruginosa at 50 ug/ml by agar plate diffusion technique; settings: read-out: IZ; method in brief: as §1
Candida albicans [19] = assay: Antimicrobial activity against Candida albicans at 50 ug/ml by paper disc method; settings: read-out: IZ; method in brief: as §4
Aspergillus niger [20] = assay: Antimicrobial activity against Aspergillus niger at 50 ug/ml by paper disc method; settings: read-out: IZ; method in brief: as §4
Metaphire posthuma [21] = assay: Anthelmintic activity against Pheretima posthuma assessed as time taken for complete parasite paralysis at 0.2% w/v; method in brief: as §3
Escherichia coli [22] = assay: Antimicrobial activity against Escherichia coli at 50 ug/ml by agar plate diffusion technique; settings: read-out: IZ; method in brief: as §1
Metaphire posthuma [23] = assay: Anthelmintic activity against Pheretima posthuma assessed as time taken for parasite death at 0.1% w/v; method in brief: as §2
[24] = Antioxidant activity assessed as hydrogen peroxide scavenging activity after 10 mins
Method in brief: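 H2O2 (20 mM) in PBS pH 7.4. 1 mL of sample or ascorbic acid in methanol (12.5–100 µg/mL) added to 2 mL H2O2 solution. A230 read after 10 min. % inhibition = [1 − (Vt/Vc)] × 100. Triplicate, averaged. IC50 derived from % inhibition across concentrations.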

Candida albicans [25] = assay: Antimicrobial activity against Candida albicans at 100 ug/ml by paper disc method; settings: read-out: IZ; method in brief: as §4
Pseudomonas aeruginosa [26] = assay: Antimicrobial activity against Pseudomonas aeruginosa at 100 ug/ml by agar plate diffusion technique; settings: read-out: IZ; method in brief: as §1
Metaphire posthuma [27] = assay: Anthelmintic activity against Pheretima posthuma assessed as time taken for parasite death at 0.2% w/v; method in brief: as §2
Staphylococcus aureus [28] = assay: Antimicrobial activity against Staphylococcus aureus at 25 ug/ml by agar plate diffusion technique; settings: read-out: IZ; method in brief: as §1
Pseudomonas aeruginosa [29] = assay: Antimicrobial activity against Pseudomonas aeruginosa at 25 ug/ml by agar plate diffusion technique; settings: read-out: IZ; method in brief: as §1

SMILES	zone of inhibition at 100 µg/mL (Escherichia coli [1])	zone of inhibition at 50 µg/mL (Staphylococcus aureus [2])	IC50 [3]	IC50 [4]	Time (Metaphire posthuma [5])	IC50 [6]	Time (Metaphire posthuma [7])	zone of inhibition at 25 µg/mL (Aspergillus niger [8])	zone of inhibition at 25 µg/mL (Escherichia coli [9])	zone of inhibition at 25 µg/mL (Bacillus subtilis [10])	zone of inhibition at 50 µg/mL (Bacillus subtilis [11])	inhibition [12]	zone of inhibition at 100 µg/mL (Staphylococcus aureus [13])	Time (Metaphire posthuma [14])	zone of inhibition at 100 µg/mL (Bacillus subtilis [15])	zone of inhibition at 100 µg/mL (Aspergillus niger [16])	zone of inhibition at 25 µg/mL (Candida albicans [17])	zone of inhibition at 50 µg/mL (Pseudomonas aeruginosa [18])	zone of inhibition at 50 µg/mL (Candida albicans [19])	zone of inhibition at 50 µg/mL (Aspergillus niger [20])	other results
CCOC(=O)c1cnn(-c2nc(-c3ccccc3O)c(C#N)c(=O)n2C)c1N	24.4 mm	17.4 mm	57 µg/mL (≈ 150 µM)	64 µg/mL (≈ 168 µM)	47.23 min	48 µg/mL (≈ 126 µM)	38.52 min	9.21 mm	13.5 mm	13.9 mm	14.2 mm	54.4%	22.8 mm	43.09 min	23.1 mm	18.1 mm	10.6 mm	15 mm	14.5 mm	12.6 mm	Time (Metaphire posthuma [21]): 40.03 min; zone of inhibition at 50 µg/mL (Escherichia coli [22]): 17.3 mm; Time (Metaphire posthuma [23]): 55.2 min; IC50 [24]: 58 µg/mL (≈ 152 µM); zone of inhibition at 100 µg/mL (Candida albicans [25]): 15.5 mm; zone of inhibition at 100 µg/mL (Pseudomonas aeruginosa [26]): 21.1 mm; Time (Metaphire posthuma [27]): 49.54 min; zone of inhibition at 25 µg/mL (Staphylococcus aureus [28]): 12.3 mm; zone of inhibition at 25 µg/mL (Pseudomonas aeruginosa [29]): 10.2 mm
CSc1nc(-c2cccc(O)c2O)c(C#N)c(=O)n1C	10.4 mm	10.6 mm	41 µg/mL (≈ 142 µM)	53 µg/mL (≈ 183 µM)	61.02 min	48 µg/mL (≈ 166 µM)	50.1 min	8.4 mm	7.28 mm	13 mm	15.8 mm	44.1%	13.6 mm	58.04 min	24.4 mm	17.1 mm	9.48 mm	8.12 mm	13.9 mm	10.8 mm	Time (Metaphire posthuma [21]): 62.28 min; zone of inhibition at 50 µg/mL (Escherichia coli [22]): 8.78 mm; Time (Metaphire posthuma [23]): 65.29 min; IC50 [24]: 37 µg/mL (≈ 128 µM); zone of inhibition at 100 µg/mL (Candida albicans [25]): 21 mm; zone of inhibition at 100 µg/mL (Pseudomonas aeruginosa [26]): 12.7 mm; Time (Metaphire posthuma [27]): 65.5 min; zone of inhibition at 25 µg/mL (Staphylococcus aureus [28]): 8.7 mm; zone of inhibition at 25 µg/mL (Pseudomonas aeruginosa [29]): 7.67 mm
CSc1nc(-c2ccc(Cl)cc2)c(C#N)c(=O)n1C	11.7 mm	11.7 mm	54 µg/mL (≈ 185 µM)	71 µg/mL (≈ 243 µM)	55.12 min	64 µg/mL (≈ 219 µM)	40.51 min	9.92 mm	7.08 mm	13.8 mm	18.1 mm	79.1%	15.8 mm	48.15 min	27.3 mm	18.7 mm	9.27 mm	9.62 mm	13.8 mm	11 mm	Time (Metaphire posthuma [21]): 39.29 min; zone of inhibition at 50 µg/mL (Escherichia coli [22]): 9.82 mm; Time (Metaphire posthuma [23]): 60.96 min; IC50 [24]: 56 µg/mL (≈ 192 µM); zone of inhibition at 100 µg/mL (Candida albicans [25]): 18.4 mm; zone of inhibition at 100 µg/mL (Pseudomonas aeruginosa [26]): 11.9 mm; Time (Metaphire posthuma [27]): 57.38 min; zone of inhibition at 25 µg/mL (Staphylococcus aureus [28]): 9.68 mm; zone of inhibition at 25 µg/mL (Pseudomonas aeruginosa [29]): 8.85 mm
Cn1c(NN)nc(-c2ccccc2F)c(C#N)c1=O	15.3 mm	17.3 mm	43 µg/mL (≈ 166 µM)	60 µg/mL (≈ 231 µM)	61.02 min	50 µg/mL (≈ 193 µM)	48.77 min	11.1 mm	9.85 mm	13.1 mm	15.7 mm	42.1%	22.2 mm	54.93 min	21.6 mm	19.6 mm	11.8 mm	13.8 mm	17 mm	14 mm	Time (Metaphire posthuma [21]): 51.34 min; zone of inhibition at 50 µg/mL (Escherichia coli [22]): 13.5 mm; Time (Metaphire posthuma [23]): 68.45 min; IC50 [24]: 49 µg/mL (≈ 189 µM); zone of inhibition at 100 µg/mL (Candida albicans [25]): 19.2 mm; zone of inhibition at 100 µg/mL (Pseudomonas aeruginosa [26]): 15.4 mm; Time (Metaphire posthuma [27]): 65.43 min; zone of inhibition at 25 µg/mL (Staphylococcus aureus [28]): 13.6 mm; zone of inhibition at 25 µg/mL (Pseudomonas aeruginosa [29]): 9 mm
COc1cccc(-c2nc(NN)n(C)c(=O)c2C#N)c1OC	8.12 mm	11.2 mm	37 µg/mL (≈ 123 µM)	54 µg/mL (≈ 179 µM)	67.22 min	44 µg/mL (≈ 146 µM)	51.42 min	8.38 mm	7.38 mm	9.9 mm	12.2 mm	24.6%	15.8 mm	55.23 min	16.7 mm	16.7 mm	10.1 mm	8.12 mm	11 mm	10.3 mm	Time (Metaphire posthuma [21]): 55.57 min; zone of inhibition at 50 µg/mL (Escherichia coli [22]): 7.16 mm; Time (Metaphire posthuma [23]): 71.45 min; IC50 [24]: 36 µg/mL (≈ 119 µM); zone of inhibition at 100 µg/mL (Candida albicans [25]): 17.9 mm; zone of inhibition at 100 µg/mL (Pseudomonas aeruginosa [26]): 9.15 mm; Time (Metaphire posthuma [27]): 70.25 min; zone of inhibition at 25 µg/mL (Staphylococcus aureus [28]): 8.72 mm; zone of inhibition at 25 µg/mL (Pseudomonas aeruginosa [29]): 6.15 mm
CSc1nc(-c2ccccc2O)c(C#N)c(=O)n1C	11.3 mm	9.33 mm	44 µg/mL (≈ 161 µM)	58 µg/mL (≈ 212 µM)	45.3 min	52 µg/mL (≈ 190 µM)	35.14 min	8 mm	6.25 mm	12.8 mm	16.9 mm	51.9%	11.2 mm	40.28 min	25.5 mm	15.4 mm	8.84 mm	8.16 mm	12.6 mm	9.46 mm	Time (Metaphire posthuma [21]): 39.46 min; zone of inhibition at 50 µg/mL (Escherichia coli [22]): 9.16 mm; Time (Metaphire posthuma [23]): 50.82 min; IC50 [24]: 39 µg/mL (≈ 143 µM); zone of inhibition at 100 µg/mL (Candida albicans [25]): 20 mm; zone of inhibition at 100 µg/mL (Pseudomonas aeruginosa [26]): 10.8 mm; Time (Metaphire posthuma [27]): 48.34 min; zone of inhibition at 25 µg/mL (Staphylococcus aureus [28]): 8.14 mm; zone of inhibition at 25 µg/mL (Pseudomonas aeruginosa [29]): 6.36 mm
